Assays:
[1] = In vitro for binding affinity against beta adrenergic receptor in rat cerebellum; format: tissue-based
Outline: (§1)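 Male Sprague–Dawley rat cortex or cerebellum membranes, washed in HEPES–EDTA pH 7.5 and resuspended in NaCl–Tris–MgCl2 pH 7.5. Bound ligand collected by filtration and gamma-counted; isoproterenol 25 μM defines nonspecific binding. IC50 and Hill n by nonlinear regression; Ki by Cheng–Prusoff for the eutomer. Run at least twice.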

[2] = Distribution coefficient value of the compound; format: physicochemical; settings: octanol/water
Outline: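 Shake-flask partition between 0.1 M potassium phosphate pH 7.4 and 1-octanol, each phase presaturated with the other. Compound at 0.1–1.0 mg/mL in buffer, shaken 30 min, left 10 min, spun 600g 10 min at room temperature. Aqueous-phase absorbance read before and after partition at a per-compound wavelength. D = (Aorig−Aextr)/(Aextr·f), with f the octanol:buffer volume ratio. Run twice.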

[3] = In vitro for binding affinity against beta adrenergic receptor in rat cortex; outline: as §1
[4] = organism: Rattus norvegicus; assay: Hill coefficient value assayed against rat beta adrenergic receptor; outline: as §1

Compound | Ki [1] [nM] | logD [2] | Ki [3] [nM] | Hill coefficient [4]
Nc1ccc(CCNCC(O)COc2cccc3[nH]ccc23)cc1 (stereo not given) | 22 | 0.3 | 25 | > 0.9
OC(CNCCc1ccccc1)COc1cccc2[nH]ccc12 (stereo not given) | 4 | 1.7 | 5 | > 0.9
OC(CNCc1ccc(F)cc1)COc1cccc2[nH]ccc12 (stereo not given) | 80 | 1.9 | 125 | > 0.9
OC(CNCc1ccccc1F)COc1cccc2[nH]ccc12 (stereo not given) | 45 | 2 | 60 | > 0.9
CC(C)(CO)NCC(O)COc1cccc2[nH]ccc12 (stereo not given) | 2 | -0.6 | 2 | > 0.9
OC(CNCCc1ccc(F)cc1)COc1cccc2[nH]ccc12 (stereo not given) | 4 | 2 | 5 | > 0.9
O=[N+]([O-])c1ccc(CCNCC(O)COc2cccc3[nH]ccc23)cc1 (stereo not given) | 8 | 1.5 | 5 | > 0.9
COc1ccc(CCNCC(O)COc2cccc3[nH]ccc23)cc1OC (stereo not given) | 7 | 1.1 | 3 | > 0.9
CC(C)NCC(O)COc1cccc2[nH]ccc12 (stereo not given) [PINDOLOL] | 1 | -0.3 | 1 | > 0.9
OC(CNCCc1ccc(Cl)c(Cl)c1)COc1cccc2[nH]ccc12 (stereo not given) | 11 | 2.5 | 6 | > 0.9

Source: ChEMBL document CHEMBL1123350, “Synthesis and beta-adrenergic receptor blocking potency of 1-(substituted amino)-3-(4-indolyloxy)propan-2-ols” (J Med Chem, 1986)
